# Measurements: PMC8640676 (Journal of Pesticide Science, 2021)
# Assays:
# [1] = system: cryopreserved primary hepatocytes of SD rats; assay: Hepatocyte uptake assay; format: in vitro ADME, rat; conditions: rats vs humans
# [2] = biological target: T1, protoporphyrinogen oxidase (PPO) (Homo sapiens, UniProt P50336); assay: PPO-inhibition assay, human liver mitochondrial fraction; format: biochemical
# T1 sequence (P50336 1-477): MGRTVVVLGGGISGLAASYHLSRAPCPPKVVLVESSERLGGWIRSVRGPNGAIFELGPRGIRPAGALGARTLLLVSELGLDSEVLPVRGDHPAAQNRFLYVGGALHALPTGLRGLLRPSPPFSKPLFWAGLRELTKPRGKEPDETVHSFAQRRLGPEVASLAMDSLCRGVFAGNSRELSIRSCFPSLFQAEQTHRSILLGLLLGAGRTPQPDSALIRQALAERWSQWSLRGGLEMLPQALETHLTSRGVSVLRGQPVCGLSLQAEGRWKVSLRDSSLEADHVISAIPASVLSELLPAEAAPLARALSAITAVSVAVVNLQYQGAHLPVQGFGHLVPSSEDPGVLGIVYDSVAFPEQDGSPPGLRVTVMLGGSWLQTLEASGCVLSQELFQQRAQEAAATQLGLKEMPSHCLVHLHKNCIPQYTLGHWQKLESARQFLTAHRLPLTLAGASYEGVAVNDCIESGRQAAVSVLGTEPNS
# Method in brief: (§1)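 Liver mitochondria came from pooled SD rats and humans, or were freshly kit-isolated from Crl:CD1 mice and TOYO beagles. They were used at 0.2 mg protein/mL in 100 mM Tris-HCl pH 7.5 with 0.1% Triton-X, 1 mM EDTA and 40 mM ascorbate, preincubated 10 min at 37°C, then given 0.5 µM protoporphyrinogen IX. PPIX fluorescence (ex 410/em 630 nm) was read for 60 min at 37°C. Heat-killed mitochondria gave the background, and IC50 came from 4-parameter fits over 3 runs.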
# [3] = In vitro metabolism study in liver microsomes; format: in vitro ADME; conditions: human liver microsomes
# [4] = biological target: T2, protoporphyrinogen oxidase (PPO) (Rattus norvegicus, UniProt D3ZVN7); assay: PPO-inhibition assay, rat liver mitochondrial fraction; format: biochemical
# T2 sequence (D3ZVN7 1-488): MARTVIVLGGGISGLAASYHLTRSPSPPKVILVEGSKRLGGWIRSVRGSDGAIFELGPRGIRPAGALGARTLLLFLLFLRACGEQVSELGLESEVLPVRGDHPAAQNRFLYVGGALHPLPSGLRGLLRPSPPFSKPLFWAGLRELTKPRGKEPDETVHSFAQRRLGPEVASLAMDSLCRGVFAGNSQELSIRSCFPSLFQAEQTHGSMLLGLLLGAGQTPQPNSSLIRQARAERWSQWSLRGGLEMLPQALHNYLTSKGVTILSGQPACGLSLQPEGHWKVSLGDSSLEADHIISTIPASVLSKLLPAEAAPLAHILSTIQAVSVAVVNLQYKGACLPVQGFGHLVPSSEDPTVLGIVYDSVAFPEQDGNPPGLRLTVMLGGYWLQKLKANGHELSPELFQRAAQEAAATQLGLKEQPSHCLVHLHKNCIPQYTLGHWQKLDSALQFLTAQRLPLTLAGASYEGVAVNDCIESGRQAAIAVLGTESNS
# Method in brief: as §1
# [5] = In vitro metabolism study in liver microsomes; format: in vitro ADME; conditions: rat liver microsomes
# [6] = Toxicokinetics in plasma, dog 90-day study; format: in vivo; conditions: for Cmax: beagle, dog, plasma, po
# [7] = Toxicokinetics in plasma, mouse 90-day study; format: in vivo; conditions: for AUC(0-t) / Cmax: mouse, plasma, po
# [8] = biological target: T3, protoporphyrinogen oxidase (PPO) (Canis lupus familiaris, UniProt A0A8I3Q7Z3); assay: PPO-inhibition assay, dog liver mitochondrial fraction; format: biochemical
# T3 sequence (A0A8I3Q7Z3 1-480): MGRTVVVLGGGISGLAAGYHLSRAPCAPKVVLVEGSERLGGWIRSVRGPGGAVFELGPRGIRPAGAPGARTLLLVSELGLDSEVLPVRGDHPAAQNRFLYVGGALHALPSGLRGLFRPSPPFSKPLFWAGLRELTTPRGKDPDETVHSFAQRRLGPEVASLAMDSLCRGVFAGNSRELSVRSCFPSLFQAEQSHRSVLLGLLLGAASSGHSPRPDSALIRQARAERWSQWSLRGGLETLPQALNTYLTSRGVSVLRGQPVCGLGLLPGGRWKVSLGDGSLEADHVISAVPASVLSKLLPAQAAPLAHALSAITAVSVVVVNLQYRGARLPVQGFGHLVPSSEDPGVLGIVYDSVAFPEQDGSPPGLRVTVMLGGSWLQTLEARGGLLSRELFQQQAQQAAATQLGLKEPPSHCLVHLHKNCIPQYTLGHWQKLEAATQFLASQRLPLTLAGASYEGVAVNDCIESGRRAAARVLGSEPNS
# Method in brief: as §1
# [9] = Toxicokinetics in plasma, rat 90-day study; format: in vivo; conditions: for AUC(0-t) / Cmax: rat, plasma, po
# [10] = biological target: T4, protoporphyrinogen oxidase (PPO) (Mus musculus, UniProt P51175); assay: PPO-inhibition assay, mouse liver mitochondrial fraction; format: biochemical
# T4 sequence (P51175 1-477): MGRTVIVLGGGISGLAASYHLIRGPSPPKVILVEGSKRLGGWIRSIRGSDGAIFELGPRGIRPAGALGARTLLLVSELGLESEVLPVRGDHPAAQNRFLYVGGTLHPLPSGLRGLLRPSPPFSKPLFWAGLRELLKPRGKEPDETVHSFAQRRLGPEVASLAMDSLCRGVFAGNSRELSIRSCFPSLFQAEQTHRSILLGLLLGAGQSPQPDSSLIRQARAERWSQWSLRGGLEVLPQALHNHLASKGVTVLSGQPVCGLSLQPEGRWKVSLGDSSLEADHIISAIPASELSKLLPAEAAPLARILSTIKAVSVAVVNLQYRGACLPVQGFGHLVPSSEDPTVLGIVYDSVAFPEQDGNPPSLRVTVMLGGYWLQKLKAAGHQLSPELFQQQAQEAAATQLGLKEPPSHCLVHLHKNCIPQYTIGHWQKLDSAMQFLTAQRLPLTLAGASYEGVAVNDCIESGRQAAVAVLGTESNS
# Method in brief: as §1
# [11] = In vitro metabolism study in liver microsomes; format: in vitro ADME; conditions: mouse liver microsomes
# [12] = system: cryopreserved primary hepatocytes of humans; assay: Hepatocyte uptake assay; format: in vitro ADME; conditions: human hepatocytes (both genders), 5 µM, 37°C minus 4°C
# [13] = Incubation of epyrifenacil without microsomal fractions; format: in vitro ADME; conditions: 30 min of incubation
# [14] = 90-day subchronic toxicity study with epyrifenacil in rats; format: in vivo, rat; conditions: Crl:CD(SD), rat, in vivo, oral
# Method in brief: (§2)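 Crl:CD(SD) rats, 10 per sex per group, had free access to diet containing 0 (basal diet), 50, 300 or 800 ppm for 90 consecutive days. TK satellite groups held 4 rats per sex. The study was run to test guidelines under GLP.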
# Crl:CD(SD) rats = assay: as above; format: in vivo, rat
# Method in brief: as §2
# [15] = 90-day subchronic toxicity study with epyrifenacil in dogs; format: in vivo, dog; conditions: beagle, dog, in vivo, oral
# Method in brief: (§3)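 Beagles, 4 per sex per group, were dosed orally with gelatin capsules at 0, 100, 300 or 1000 mg/kg/day for 90 consecutive days. The study was run to test guidelines under GLP.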
# Beagle dogs = assay: as above; format: in vivo, dog
# Method in brief: as §3
# Crl:CD1(ICR) mice = assay: 90-day subchronic toxicity study with epyrifenacil in mice; format: in vivo; conditions: mouse, 90-day study
# Method in brief: (§4)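 Crl:CD1(ICR) mice, 10 per sex per group, had free access to diet containing 0 (basal diet), 5, 25 or 100 ppm for 90 consecutive days. TK satellite groups held 24 mice per sex. The study was run to test guidelines under GLP.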
# [16] = as above; format: in vivo; conditions: Crl:CD1(ICR), mouse, in vivo, oral
# Method in brief: as §4
# [17] = female, Crl:CD1(ICR), 4.1 mg/kg bw/day
# [18] = female, Crl:CD(SD), 19 mg/kg bw/day
# [19] = male, Crl:CD(SD), 3 mg/kg bw/day
smiles,measurement,setting,value
"Cn1c(C(F)(F)F)cc(=O)n(-c2cc(Oc3cccnc3OCC(=O)O)c(Cl)cc2F)c1=O [S-3100-CA, (3-{2-chloro-4-fluoro-5-[1,2,3,6-tetrahydro-3-methyl-2,6-dioxo-4-(trifluoromethyl)pyrimidin-1-yl]phenoxy}pyridin-2-yloxy)acetic acid]","Hepatocyte uptake, times greater in rats than in humans",[1],2 times
same,IC50,[2],12.5 ± 2.08 nM
same,"S-3100-CA detected as major metabolite, share of the applied radioactivity",[3]; [14C]epyrifenacil 10 µM,no less than 80%
same,IC50,[4],1.5 ± 0.36 nM
same,"S-3100-CA detected as major metabolite, share of the applied radioactivity",[5]; [14C]epyrifenacil 10 µM,no less than 80%
same,"AUC0–24 of S-3100-CA at NOAEL, fold change vs. corresponding mouse value",[6]; female dogs vs female mice,23 fold
same,"Cmax of S-3100-CA at NOAEL, fold change vs. corresponding mouse value",[6]; female dogs vs female mice,42 fold
same,Cmax,"[6]; female, 300 mg/kg bw/day",5650 ng/mL
same,Cmax,"[6]; female, 300 mg/kg/day",5650 ng/mL
same,"Cmax of S-3100-CA at NOAEL, fold change vs. corresponding mouse value",[6]; male dogs vs male mice,74 fold
same,Cmax,"[6]; male, 100 mg/kg bw/day",947 ng/mL
same,Cmax,"[6]; male, 100 mg/kg/day",947 ng/mL
same,AUC(0-t),[7]; [17],2240 ng·h/mL
same,Cmax,[7]; [17],135 ng/mL
same,AUC(0-t),"[7]; female, 5 ppm in diet",403 ng·h/mL
same,Cmax,"[7]; female, 5 ppm in diet",22.7 ng/mL
same,AUC(0-t),"[7]; female, 25 ppm in diet",2240 ng·h/mL
same,Cmax,"[7]; female, 25 ppm in diet",135 ng/mL
same,AUC(0-t),"[7]; female, 100 ppm in diet",14800 ng·h/mL
same,Cmax,"[7]; female, 100 ppm in diet",860 ng/mL
same,Cmax,"[7]; male, Crl:CD1(ICR), 0.7 mg/kg bw/day",12.8 ng/mL
same,Cmax,"[7]; male, 5 ppm in diet",12.8 ng/mL
same,AUC(0-t),"[7]; male, 25 ppm in diet",4580 ng·h/mL
same,Cmax,"[7]; male, 25 ppm in diet",64.9 ng/mL
same,AUC(0-t),"[7]; male, 100 ppm in diet",10100 ng·h/mL
same,Cmax,"[7]; male, 100 ppm in diet",550 ng/mL
same,IC50,[8],11.1 ± 3.12 nM
same,"AUC0–24 of S-3100-CA at NOAEL, fold change vs. corresponding mouse value",[9]; female rats vs female mice,2.2 fold
same,"Cmax of S-3100-CA at NOAEL, fold change vs. corresponding mouse value",[9]; female rats vs female mice,2.0 fold
same,AUC(0-t),[9]; [18],5020 ng·h/mL
same,Cmax,[9]; [18],266 ng/mL
same,AUC(0-t),"[9]; female, Crl:CD(SD), 50 ppm",879 ng·h/mL
same,Cmax,"[9]; female, 50 ppm in diet",46.5 ng/mL
same,AUC(0-t),"[9]; female, 300 ppm in diet",5020 ng·h/mL
same,Cmax,"[9]; female, 300 ppm in diet",266 ng/mL
same,AUC(0-t),"[9]; female, 800 ppm in diet",13200 ng·h/mL
same,Cmax,"[9]; female, 800 ppm in diet",756 ng/mL
same,"Cmax of S-3100-CA at NOAEL, fold change vs. corresponding mouse value",[9]; male rats vs male mice,1.6 fold
same,AUC(0-t),[9]; [19],467 ng·h/mL
same,Cmax,[9]; [19],20.7 ng/mL
same,AUC(0-t),"[9]; male, Crl:CD(SD), 50 ppm",467 ng·h/mL
same,Cmax,"[9]; male, Crl:CD(SD), 50 ppm",20.7 ng/mL
same,AUC(0-t),"[9]; male, 300 ppm in diet",4010 ng·h/mL
same,Cmax,"[9]; male, 300 ppm in diet",248 ng/mL
same,IC50,[10],0.9 ± 0.3 nM
same,"S-3100-CA detected as major metabolite, share of the applied radioactivity",[11]; [14C]epyrifenacil 10 µM,no less than 80%
same,Active uptake rate into hepatocytes,[12],3.83 µL/10^6 cells/min
"CCOC(=O)COc1ncccc1Oc1cc(-n2c(=O)cc(C(F)(F)F)n(C)c2=O)c(F)cc1Cl [epyrifenacil, ethyl[(3-{2-chloro-4-fluoro-5-[3-methyl-2,6-dioxo-4-(trifluoromethyl)-3,6-dihydropyrimidin-1(2H)-yl]phenoxy}pyridin-2-yl)oxy]acetate]",Non-enzymatic degradation,[13],did not present any degradants
same,IC50,[2],10.2 ± 0.66 nM
same,Time within which epyrifenacil almost disappeared,"[3]; 10 µM, NADPH, 37°C",≤ 5 min
same,IC50,[4],2.6 ± 0.05 nM
same,NOAEL at 90 days,[14]; female,19 mg/kg/day
same,NOAEL at 90 days,[14]; male,3 mg/kg/day
same,"NOAEL, fold change vs. corresponding mouse value",Crl:CD(SD) rats; female rats vs female mice,4.6 fold
same,"NOAEL, fold change vs. corresponding mouse value",Crl:CD(SD) rats; male rats vs male mice,4.3 fold
same,Major adverse findings,"Crl:CD(SD) rats; rat, 90-day study","Hepatocyte injury caused by porphyrin accumulation, hepatocellular hypertrophy, anemia"
same,NOAEL at 90 days,[15]; female,300 mg/kg/day
same,NOAEL at 90 days,[15]; male,100 mg/kg/day
same,Major adverse findings,"Beagle dogs; dog, 90-day study","Increased glycogen associated with increased ALP, anemia"
same,"NOAEL, fold change vs. corresponding mouse value",Beagle dogs; female dogs vs female mice,73 fold
same,"NOAEL, fold change vs. corresponding mouse value",Beagle dogs; male dogs vs male mice,143 fold
same,Time within which epyrifenacil almost disappeared,"[5]; 10 µM, NADPH, 37°C",≤ 5 min
same,Parent epyrifenacil detected in plasma,"[6]; dog plasma, 90-day oral capsule administration",not more than 0.04 µg/mL
same,Parent epyrifenacil detected in plasma,"[7]; mice, 90-day dietary administration (data not shown)",no measurable amount
same,IC50,[8],7.6 ± 0.18 nM
same,Parent epyrifenacil detected in plasma,"[9]; rats, 90-day dietary administration (data not shown)",no measurable amount
same,IC50,[10],2.2 ± 0.03 nM
same,Time within which epyrifenacil almost disappeared,"[11]; 10 µM, NADPH, 37°C",≤ 5 min
same,Major adverse findings,Crl:CD1(ICR) mice,"Hepatocyte injury caused by porphyrin accumulation, hepatocellular hypertrophy, anemia"
same,NOAEL at 90 days,[16]; female,4.1 mg/kg/day
same,NOAEL at 90 days,[16]; male,0.7 mg/kg/day
